Results from ChEMBL document CHEMBL3046678, “Isolation and characterization of new p-Terphenyls with antifungal, antibacterial, and antioxidant activities from halophilic actinomycete Nocardiopsis gilva YIM 90087” (2013).
In brackets after ≈: the same amount, converted by molar mass.

Key:
[1] = tested on: Radical scavenging activity; assay: Antioxidant activity assessed as DPPH radical scavenging activity at 4 mg/ml after 30 min by spectrophotometric analysis; format: functional
Method in brief: (§1)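 DPPH stock diluted 1:20 in EtOH; 290 μL of this mixed with 10 μL sample, EtOH as negative control, vitamin C as positive control. Kept 30 min in dark, absorbance read at 517 nm. Scavenging % = [1 − (Ae − As)/Ac] × 100, where As is sample blank absorbance. Triplicate.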

[2] = Antioxidant activity assessed as ABTS radical scavenging activity at 2 mg/ml after 5 min by spectrophotometric analysis; format: functional
Method in brief: (§2)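 ABTS radical cation made from ABTS (7 mM) and potassium persulfate (2.45 mM), held 16 h in dark at room temperature, then 350 μL diluted to 25 mL with aqueous 80% EtOH. Sample added to 250 μL working solution, kept 5 min in dark at room temperature, A734 read. Scavenging % = [1 − (Ae − As)/Ac] × 100 against solvent control, triplicate.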

[3] = Antioxidant activity assessed as ABTS radical scavenging activity at 1 mg/ml after 5 min by spectrophotometric analysis; format: functional; method in brief: as §2
[4] = tested on: Radical scavenging activity; assay: Antioxidant activity assessed as DPPH radical scavenging activity at 2 mg/ml after 30 min by spectrophotometric analysis; format: functional; method in brief: as §1
Bacillus subtilis = assay: Antibacterial activity against Bacillus subtilis after 24 hr by microdilution method; format: functional
Method in brief: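 Bacteria grown 18 h, diluted in LB broth to 1 × 10^5 CFU/mL in 96-well microplates. Compounds in DMSO, 2-fold serial dilutions 512 to 0.5 μg/mL final, DMSO ≤5%. Incubated 37 °C for 24 h, growth checked by microscope. MIC = lowest concentration giving complete growth inhibition. DMSO negative control, kanamycin positive control, three repeats.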

Candida albicans = assay: Antifungal activity against Candida albicans after 4 days by microdilution method; format: functional
Method in brief: (§3)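 Spores from 4-day-old cultures in PDB broth at 1 × 10^3 spores/mL, 96-well broth microdilution. Compounds in DMSO (final ≤5%), 2-fold serial dilutions 512–0.5 μg/mL. Incubated 28 °C, 4 days. DMSO negative control, nystatin positive control. Growth checked microscopically. MIC is the lowest concentration with complete inhibition. Experiments repeated three times.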

Fusarium culmorum = assay: Antifungal activity against Fusarium culmorum after 4 days by microdilution method; format: functional; method in brief: as §3
Fusarium graminearum = assay: Antifungal activity against Fusarium graminearum after 4 days by microdilution method; format: functional; method in brief: as §3
Fusarium avenaceum = assay: Antifungal activity against Fusarium avenaceum after 4 days by microdilution method; format: functional; method in brief: as §3
Staphylococcus aureus = assay: Antibacterial activity against Staphylococcus aureus after 24 hr by microdilution method; format: functional
Method in brief: (§4)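 Bacteria from 18-h cultures in LB broth at 1 × 10^5 CFU/mL, 96-well broth microdilution. Compounds in DMSO (final ≤5%), 2-fold serial dilutions from 512 to 0.5 μg/mL. Incubated 37 °C for 24 h. DMSO-only negative control, kanamycin positive control. Growth read by microscope. MIC is the lowest concentration giving complete growth inhibition. Three repeats.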

Pyricularia oryzae = assay: Antifungal activity against Magnaporthe oryzae after 4 days by microdilution method; format: functional; method in brief: as §3
[5] = Antioxidant activity assessed as superoxide anion radical scavenging activity at 2 mg/ml after 5 min by spectrophotometric analysis; format: functional
Method in brief: (§5)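 Superoxide made by non-enzymatic NADH–PMS system, detected by NBT reduction. 200 μL mix of 150 μM NBT and 234 μM NADH in 16 mM Tris-HCl pH 8.0, plus 10 μL sample. Reaction started with 100 μL of 30 μM PMS in the same buffer, 5 min at room temperature, A560 read. % = [1 − (Ae − As)/Ac] × 100, triplicate.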

[6] = Antioxidant activity assessed as ABTS radical scavenging activity at 0.5 mg/ml after 5 min by spectrophotometric analysis; format: functional; method in brief: as §2
Escherichia coli = assay: Antibacterial activity against Escherichia coli after 24 hr by microdilution method; format: functional; method in brief: as §4
[7] = Antioxidant activity assessed as superoxide anion radical scavenging activity at 5 mg/ml after 5 min by spectrophotometric analysis; format: functional; method in brief: as §5
[8] = Antioxidant activity assessed as ABTS radical scavenging activity at 0.16 mg/ml after 5 min by spectrophotometric analysis; format: functional; method in brief: as §2
[9] = tested on: Radical scavenging activity; assay: Antioxidant activity assessed as DPPH radical scavenging activity at 0.8 mg/ml after 30 min by spectrophotometric analysis; format: functional; method in brief: as §1
Aspergillus niger = assay: Antifungal activity against Aspergillus niger after 4 days by microdilution method; format: functional, organism-based; method in brief: as §3
Trichophyton verrucosum = assay: Antifungal activity against Trichophyton verrucosum after 4 days by microdilution method; format: functional, organism-based; method in brief: as §3

In the case of `COc1ccc(-c2c(OC)c(O)c(-c3ccc(OC)cc3)c3scnc23)cc1`, the Activity [1] is reported as 14.3% and the Activity [2] is reported as 28.4%.
`COc1ccc(-c2cc(O)c(-c3ccc(OC)cc3)c(OC)c2OC)cc1` gave an Activity [3] of 68.6%, an Activity [4] of 54.9% and an MIC (Bacillus subtilis) of 64 µg/mL (≈ 175 µM). The MIC (Candida albicans; 96 h) was 32 µg/mL (≈ 87.3 µM), the MIC (Fusarium culmorum; 96 h) was 128 µg/mL (≈ 349 µM) and the MIC (Fusarium graminearum; 96 h) was 16 µg/mL (≈ 43.7 µM). For the same compound, the MIC (Fusarium avenaceum; 96 h) was 8 µg/mL (≈ 21.8 µM).
In the case of `CO[C@@H]1[C@@H](OC(N)=O)[C@@H](O)[C@H](Oc2ccc3c(O)c(NC(=O)c4ccc(O)c(CC=C(C)C)c4)c(=O)oc3c2C)OC1(C)C` [NOVOBIOCIN], the Activity [4] is reported as 47.7%, the MIC (Bacillus subtilis) is reported as 16 µg/mL (≈ 26.1 µM) and the MIC (Staphylococcus aureus) is reported as 64 µg/mL (≈ 104 µM). The MIC (Pyricularia oryzae; 96 h) was 16 µg/mL (≈ 26.1 µM), the Activity [5] was 77.9% and the Activity [6] was 78.2%.
Work on `NC[C@H]1O[C@H](O[C@H]2[C@H](O)[C@@H](O[C@H]3O[C@H](CO)[C@@H](O)[C@H](N)[C@H]3O)[C@H](N)C[C@@H]2N)[C@H](O)[C@@H](O)[C@@H]1O` [KANAMYCIN] yielded an MIC (Escherichia coli) of 1 µg/mL (≈ 2.06 µM), an MIC (Bacillus subtilis) of 1 µg/mL (≈ 2.06 µM) and an MIC (Staphylococcus aureus) of 4 µg/mL (≈ 8.26 µM).
`O=C1O[C@H]([C@@H](O)CO)C(O)=C1O` showed an Activity [7] of 75.5%, an Activity [8] of 79.1% and an Activity [9] of 43.9%.
`C[C@@H]1NC(=O)[C@H](Cc2c[nH]c3ccccc23)NC1=O` showed an Activity [2] of 54.6%.
With NYSTATIN the MIC (Pyricularia oryzae) was 8 µg/mL, the MIC (Aspergillus niger) was 8 µg/mL and the MIC (Candida albicans) was 4 µg/mL. For the same compound, the MIC (Trichophyton verrucosum) was 4 µg/mL, the MIC (Fusarium culmorum) was 1 µg/mL and the MIC (Fusarium graminearum) was 4 µg/mL. The MIC (Fusarium avenaceum) was 1 µg/mL.
